# Laboratory results published in ChEMBL document CHEMBL1944565, “Exploration of α-aminophosphonate N-derivatives as novel, potent and selective inhibitors of protein tyrosine phosphatases” (Eur J Med Chem, 2012).
# pIC50: −log10 of the molar value. The source made the active and inactive calls. The rule behind the calls is not given here.
# Tests used:
# [1] = biological target: Tyrosine-protein phosphatase non-receptor type 6 (Homo sapiens, UniProt P29350); assay: Inhibition of human SHP1 using p-nitrophenol phosphate as substrate incubated for 35 mins prior to substrate addition measured after 30 mins by spectrophotometry
# Tyrosine-protein phosphatase non-receptor type 6, sequence (P29350 whole entry): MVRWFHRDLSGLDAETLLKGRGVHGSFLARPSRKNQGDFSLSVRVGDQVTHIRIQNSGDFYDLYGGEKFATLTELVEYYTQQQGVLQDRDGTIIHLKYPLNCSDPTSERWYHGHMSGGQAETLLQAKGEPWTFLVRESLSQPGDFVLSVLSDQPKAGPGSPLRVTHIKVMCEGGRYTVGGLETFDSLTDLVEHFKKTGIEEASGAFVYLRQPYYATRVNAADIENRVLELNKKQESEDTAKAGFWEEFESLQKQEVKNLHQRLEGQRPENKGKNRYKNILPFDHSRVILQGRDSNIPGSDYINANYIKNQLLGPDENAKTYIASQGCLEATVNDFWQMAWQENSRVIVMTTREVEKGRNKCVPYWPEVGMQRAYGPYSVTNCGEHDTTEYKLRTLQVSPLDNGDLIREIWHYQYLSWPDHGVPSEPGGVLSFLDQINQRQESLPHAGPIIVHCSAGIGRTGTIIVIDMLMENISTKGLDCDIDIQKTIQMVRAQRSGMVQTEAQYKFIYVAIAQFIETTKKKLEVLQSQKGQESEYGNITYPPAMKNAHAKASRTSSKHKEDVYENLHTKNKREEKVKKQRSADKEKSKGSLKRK
# Procedure, shortened: (§1)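 Recombinant human phosphatase, expressed and purified, in 20 mM MOPS pH 7.2 with 50 mM NaCl. Preincubated with inhibitor at various concentrations for 35 min at 37 °C. p-NPP (0.1 M stock) added and reaction run about 30 min, then stopped with 2 M NaOH.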
# [2] = biological target: T1, Tyrosine-protein phosphatase non-receptor type 9 (Homo sapiens, UniProt P43378); assay: Inhibition of human PTP-MEG2 using p-nitrophenol phosphate as substrate incubated for 35 mins prior to substrate addition measured after 30 mins by spectrophotometry; procedure, shortened: as §1
# T1 sequence (P43378 whole entry): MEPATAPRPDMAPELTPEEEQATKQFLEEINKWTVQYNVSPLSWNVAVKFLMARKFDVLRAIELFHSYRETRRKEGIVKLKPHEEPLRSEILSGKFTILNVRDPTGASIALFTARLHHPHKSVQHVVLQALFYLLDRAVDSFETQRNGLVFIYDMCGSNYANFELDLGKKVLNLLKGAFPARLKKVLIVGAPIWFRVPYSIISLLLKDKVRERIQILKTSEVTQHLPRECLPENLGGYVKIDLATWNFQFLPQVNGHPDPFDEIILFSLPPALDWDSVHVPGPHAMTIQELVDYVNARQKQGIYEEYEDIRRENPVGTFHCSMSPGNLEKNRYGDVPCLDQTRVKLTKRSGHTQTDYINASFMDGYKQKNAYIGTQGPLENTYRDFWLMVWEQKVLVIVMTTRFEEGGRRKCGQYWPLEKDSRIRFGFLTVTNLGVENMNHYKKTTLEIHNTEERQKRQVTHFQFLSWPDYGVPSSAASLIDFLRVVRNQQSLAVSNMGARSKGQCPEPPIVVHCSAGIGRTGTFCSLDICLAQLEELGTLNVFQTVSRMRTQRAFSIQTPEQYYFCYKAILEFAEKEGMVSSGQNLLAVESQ
# [3] = biological target: T2, Tyrosine-protein phosphatase non-receptor type 11 (Homo sapiens, UniProt Q06124); assay: Inhibition of human SHP2 using p-nitrophenol phosphate as substrate incubated for 35 mins prior to substrate addition measured after 30 mins by spectrophotometry; procedure, shortened: as §1
# T2 sequence (Q06124 whole entry): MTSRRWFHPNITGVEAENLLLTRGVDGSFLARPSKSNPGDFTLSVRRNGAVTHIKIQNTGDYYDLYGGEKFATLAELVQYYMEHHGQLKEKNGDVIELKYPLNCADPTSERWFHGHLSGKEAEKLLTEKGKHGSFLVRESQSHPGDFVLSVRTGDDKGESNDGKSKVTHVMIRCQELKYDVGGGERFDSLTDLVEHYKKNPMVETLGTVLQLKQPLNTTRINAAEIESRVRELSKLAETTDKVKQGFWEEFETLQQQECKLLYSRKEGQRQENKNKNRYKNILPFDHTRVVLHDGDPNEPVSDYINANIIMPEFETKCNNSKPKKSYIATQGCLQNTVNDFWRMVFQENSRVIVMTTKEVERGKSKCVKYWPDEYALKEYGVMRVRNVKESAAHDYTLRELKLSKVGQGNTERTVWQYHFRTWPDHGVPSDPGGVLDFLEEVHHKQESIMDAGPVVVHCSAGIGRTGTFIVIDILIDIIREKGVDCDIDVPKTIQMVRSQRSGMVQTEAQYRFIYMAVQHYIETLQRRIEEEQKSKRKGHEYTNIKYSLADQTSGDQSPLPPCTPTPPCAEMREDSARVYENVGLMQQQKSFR
# [4] = biological target: T3, Tyrosine-protein phosphatase non-receptor type 2 (Homo sapiens, UniProt P17706); assay: Inhibition of human TCPTP using p-nitrophenol phosphate as substrate incubated for 35 mins prior to substrate addition measured after 30 mins by spectrophotometry; procedure, shortened: as §1
# T3 sequence (P17706 whole entry): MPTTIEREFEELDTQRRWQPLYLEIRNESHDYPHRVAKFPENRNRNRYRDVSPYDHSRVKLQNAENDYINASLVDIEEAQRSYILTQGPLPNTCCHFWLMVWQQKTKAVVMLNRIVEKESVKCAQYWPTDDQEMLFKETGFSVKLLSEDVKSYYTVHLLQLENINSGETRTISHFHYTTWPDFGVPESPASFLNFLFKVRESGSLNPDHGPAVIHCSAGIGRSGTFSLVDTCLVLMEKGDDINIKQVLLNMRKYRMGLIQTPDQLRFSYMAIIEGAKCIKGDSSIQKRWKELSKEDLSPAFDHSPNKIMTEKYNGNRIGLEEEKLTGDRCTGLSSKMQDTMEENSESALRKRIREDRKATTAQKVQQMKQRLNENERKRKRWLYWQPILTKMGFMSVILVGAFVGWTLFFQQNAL
# [5] = biological target: T4, Tyrosine-protein phosphatase non-receptor type 1 (Homo sapiens, UniProt P18031); assay: Inhibition of human PTP1B using p-nitrophenol phosphate as substrate incubated for 35 mins prior to substrate addition measured after 30 mins by spectrophotometry; procedure, shortened: as §1
# T4 sequence (P18031 whole entry): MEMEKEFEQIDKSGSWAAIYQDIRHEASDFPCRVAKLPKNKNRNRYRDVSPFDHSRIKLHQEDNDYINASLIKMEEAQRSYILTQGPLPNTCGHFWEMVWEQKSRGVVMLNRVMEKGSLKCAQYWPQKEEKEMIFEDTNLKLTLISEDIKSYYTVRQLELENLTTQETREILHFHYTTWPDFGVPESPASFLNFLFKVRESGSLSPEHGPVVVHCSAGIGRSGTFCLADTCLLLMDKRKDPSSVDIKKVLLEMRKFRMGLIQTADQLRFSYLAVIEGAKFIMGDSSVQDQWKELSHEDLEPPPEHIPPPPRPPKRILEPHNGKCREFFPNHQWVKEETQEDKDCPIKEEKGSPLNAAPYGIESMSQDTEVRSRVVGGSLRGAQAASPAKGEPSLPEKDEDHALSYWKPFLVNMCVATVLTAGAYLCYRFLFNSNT
# [6] = biological target: T5, Tyrosine-protein phosphatase non-receptor type 9 (Homo sapiens) (UniProt P43378)
# T5 sequence (whole entry): T1 sequence (P43378 whole entry)
# [7] = biological target: T6, Tyrosine-protein phosphatase non-receptor type 1 (Homo sapiens) (UniProt P18031)
# T6 sequence (whole entry): T4 sequence (P18031 whole entry)
# HepG2 [8] = assay: Induction of apoptosis in human HepG2 cells at 50 uM after 48 hrs by AnnexinV-FITC/PI flow cytometric analysis; assay type: functional, cell-based
# Procedure, shortened: (§2)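 HepG2 cells exposed to 50, 100 or 300 μM for 48 h. Harvested, washed twice in ice-cold 0.85% NaCl, then resuspended in binding buffer with Annexin V-FITC and PI. Stained 15 min in the dark at room temperature and analysed by flow cytometry within 1 h. Viable, early/late apoptotic and necrotic fractions quantified from annexin V binding and PI uptake; mean ± SD, n = 3.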
# HepG2 [9] = assay: Cytotoxicity against human HepG2 cells after 48 hrs by MTT assay; assay type: functional, cell-based
# Procedure, shortened: (§3)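 HepG2 or MCF7 cells in DMEM with 10% FBS and penicillin/streptomycin, 37 °C, 5% CO2. Plated overnight, then exposed to a range of concentrations for 48 h with DMSO held at 1.0% in samples and control. MTT (5 mg/mL stock) added for 4 h at 37 °C, formazan dissolved in DMSO, OD read at 490 nm. Viability % = T/C × 100, averaged over six wells.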
# MCF7 = assay: Cytotoxicity against human MCF7 cells after 48 hrs by MTT assay; assay type: functional, cell-based; procedure, shortened: as §3
# HepG2 [10] = assay: Induction of apoptosis in human HepG2 cells assessed as apoptotic cells at 300 uM after 48 hrs by AnnexinV-FITC/PI flow cytometric analysis; assay type: functional; procedure, shortened: as §2
# [11] = biological target: T6, Tyrosine-protein phosphatase non-receptor type 1 (Homo sapiens); remark: listed apart in the source
# HepG2 [12] = assay: Induction of necrosis in human HepG2 cells assessed as necrotic cells at 300 uM after 48 hrs by AnnexinV-FITC/PI flow cytometric analysis; assay type: functional
# Procedure, shortened: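 HepG2 cells grown in DMEM with 10% FBS and penicillin/streptomycin at 37 °C under 5% CO2, then exposed for 48 h to three concentrations (50, 100, 300). Cells were washed twice in ice-cold 0.85% NaCl and stained with annexin V-FITC and PI in binding buffer for 15 min in the dark at room temperature. Flow cytometry within 1 h sorted necrotic cells by annexin V binding and PI uptake; mean ± SD, n = 3.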
# HepG2 [13] = assay: Induction of necrosis in human HepG2 cells assessed as necrotic cells at 100 uM after 48 hrs by AnnexinV-FITC/PI flow cytometric analysis; assay type: functional; procedure, shortened: as §2
# HepG2 [14] = assay: Induction of apoptosis in human HepG2 cells assessed as apoptotic cells at 100 uM after 48 hrs by AnnexinV-FITC/PI flow cytometric analysis; assay type: functional; procedure, shortened: as §2
# [15] = biological target: T6, Tyrosine-protein phosphatase non-receptor type 1 (Homo sapiens); remark: listed apart in the source
Compound,pIC50 [1],pIC50 [2],pIC50 [3],pIC50 [4],pIC50 [5],Kic [6] [µM],Kic [7] [µM],Activity (HepG2 [8]),Activity (HepG2 [9]),Activity (MCF7),Activity (HepG2 [10]) [%],Ka [11] [×10⁵ /M],Activity (HepG2 [12]) [%],Activity (HepG2 [13]) [%],Activity (HepG2 [14]) [%],Ka [15] [×10⁵ /M]
CCOP(=O)(O)C(NCCCNC(c1ccccc1O)P(=O)(O)OCC)c1ccccc1O (configuration not stated),< 2.00,< 2.00,< 2.00,< 2.00,< 2.00,–,–,–,–,–,–,–,–,–,–,–
CCOP(=O)(O)C(N[C@@H](Cc1c[nH]c2ccccc12)C(=O)O)c1ccccc1O (some centres not stated),< 2.00,< 2.00,< 2.00,< 2.00,< 2.00,–,–,–,–,–,–,–,–,–,–,–
CCOP(=O)(O)C(N[C@@H](Cc1ccc(O)cc1)C(=O)O)c1ccccc1O (some centres not stated),< 2.00,< 2.00,< 2.00,< 2.00,< 2.00,–,–,–,–,–,–,–,–,–,–,–
CCOP(=O)(O)C(NCC(=O)O)c1ccccc1O (configuration not stated),< 2.00,< 2.00,< 2.00,< 2.00,< 2.00,–,–,–,–,–,–,–,–,–,–,–
CCOP(=O)(O)C(N[C@@H](CO)C(=O)O)c1ccccc1O (some centres not stated),3.89,4.16,3.72,3.91,3.87,102,–,–,–,–,–,–,–,–,–,–
CCOP(=O)(O)C(NCCNC(c1ccccc1O)P(=O)(O)OCC)c1ccccc1O (configuration not stated),< 2.00,< 2.00,< 2.00,< 2.00,< 2.00,–,–,–,–,–,–,–,–,–,–,–
CCOP(=O)(O)C(N[C@@H](Cc1ccccc1)C(=O)O)c1ccccc1O (some centres not stated),< 2.00,< 2.00,< 2.00,< 2.00,< 2.00,–,–,–,–,–,–,–,–,–,–,–
CCOP(=O)(OCC)[C@H](Nc1ccc([N+](=O)[O-])cc1)c1ccccc1O,< 2.00,3.54,< 2.00,3.62,3.66,–,–,–,–,–,–,–,–,–,–,–
CCOP(=O)(OCC)[C@H](Nc1ccc(Br)cc1)c1ccccc1O,< 2.00,3.76,< 2.00,4.29,4.04,–,96.3,–,–,–,–,–,–,–,–,–
CCOP(=O)(O)C(NCCCCCCNC(c1ccccc1O)P(=O)(O)OCC)c1ccccc1O (configuration not stated),< 2.00,< 2.00,< 2.00,< 2.00,< 2.00,–,–,–,–,–,–,–,–,–,–,–
CCOP(=O)(O)C(N[C@@H](C)C(=O)O)c1ccccc1O (some centres not stated),< 2.00,< 2.00,< 2.00,< 2.00,< 2.00,–,–,–,–,–,–,–,–,–,–,–
CCOP(=O)(OCC)[C@H](Nc1ccccc1Cl)c1ccccc1O,< 2.00,3.84,< 2.00,3.75,3.86,–,–,–,–,–,–,–,–,–,–,–
CCOP(=O)(O)C(N[C@@H](Cc1cnc[nH]1)C(=O)O)c1ccccc1O (some centres not stated),3.78,< 2.00,3.68,3.75,3.48,–,–,–,–,–,–,–,–,–,–,–
CCOP(=O)(O)C(N[C@H](C(=O)O)[C@@H](C)O)c1ccccc1O (some centres not stated),< 2.00,< 2.00,< 2.00,< 2.00,< 2.00,–,–,–,–,–,–,–,–,–,–,–
CCOP(=O)(O)C(N[C@@H](CS)C(=O)O)c1ccccc1O (some centres not stated),< 2.00,< 2.00,< 2.00,< 2.00,< 2.00,–,–,–,–,–,–,–,–,–,–,–
O=P(O)(O)[C@H](Nc1ccc(O)cc1)c1ccccc1O,< 2.00,3.80,< 2.00,4.84,5.18,–,4.4,inactive,Dose-dependent effect,Dose-dependent effect,69.7,2.27,22.7,1.9,7.2,2.23
CCOP(=O)(OCC)[C@H](Nc1ccc(Cl)cc1)c1ccccc1O,< 2.00,3.46,< 2.00,3.20,3.43,–,–,–,–,–,–,–,–,–,–,–
